Results on 13 compounds are retold here after ChEMBL document CHEMBL2169768, “Synthesis and preliminary biological profile of new NO-donor tolbutamide analogues” (Bioorg Med Chem Lett, 2012).

The term EC50 denotes the midpoint of the concentration-response curve. What is called IC50 is the concentration that gives 50% inhibition. In general, inhibition refers to the percentage by which the read-out fell short of the control.

Activity calls are given as the source filed them. No cut-off for these calls is given here.

Data set [1] has as its system INS-1E. Briefly: (§1) Induction of glucose-stimulated insulin release from rat INS-1E cells at 200 uM after 1 hr by coated charcoal immunoassay in presence of 2 mM glucose. Format: functional. The essentials:
(§2)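 INS-1E cells at passages 54–65 were kept in RPMI 1640 with 10% heat-inactivated FCS, pyruvate, 2-mercaptoethanol, glutamine and HEPES, and were seeded at 4 x 10^4 cells/cm2. After 48 h they were preincubated 1 h at 37 °C in KRBH with 0.5% BSA and 1 or 2 mM glucose. They were then exposed 1 h at 37 °C to glucose ± compound (100 or 200 µM). Secreted insulin was measured by RIA against a rat insulin standard. Data are mean ± SEM.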

Data set [2] deals with Aorta. Briefly: Vasodilatory activity in Wistar rat thoracic aorta assessed as relaxation of L-phenylephrine-induced contraction after 120 mins. The class given is functional, tissue-based. As to conditions: for EC50: 2 h.
In data set [3] the test system is Aorta. The experiment in a line: Vasodilatory activity in Wistar rat thoracic aorta assessed as relaxation of L-phenylephrine-induced contraction after 120 mins in presence of 1 uM sGC inhibitor ODQ. The class given is functional, tissue-based. As to conditions: for EC50: 2 h.
The nature of data set [4]: Induction of NO release in phosphate buffered saline of pH 7.4 after 1 hr by Griess assay in presence of 0.5 mM L-cysteine. The class given is physicochemical. As to conditions: buffer, pH 7.4, 1 h. (The Griess reaction detects nitrite, a stable product of nitric oxide.)
Data set [5] in a line: Induction of nitrite production in rat INS-1E cells assessed per well at 200 uM after 2 hrs by Griess method in presence of 2 mM glucose. The class given is functional.
The nature of data set [6]: Antiaggregatory activity in human platelet-rich plasma assessed as inhibition of collagen-induced aggregation pretreated 10 mins before addition of stimulus measured after 10 mins in presence of 50 uM ODQ. Format: functional.
The nature of data set [7]: Induction of glucose-stimulated insulin release from rat INS-1E cells at 200 uM after 1 hr by coated charcoal immunoassay in presence of 2 mM glucose relative to control. The class given is functional. The method, boiled down: as §2
Data set [8] in a line: Induction of glucose-stimulated insulin release from rat INS-1E cells at 100 uM after 1 hr by coated charcoal immunoassay in presence of 2 mM glucose relative to control. The class given is functional. The method, boiled down: as §2
Data set [9] relates to INS-1E. The experiment in a line: Induction of glucose-stimulated insulin release from rat INS-1E cells at 200 uM after 1 hr by coated charcoal immunoassay in presence of up to 4 mM glucose. Format: functional, cell-based. The essentials: as §2
A short description of data set [10]: Induction of NO release in phosphate buffered saline of pH 7.4 after 1 hr by Griess assay in presence of 5 mM L-cysteine. Format: physicochemical. As to conditions: buffer, pH 7.4, 1 h.
The nature of data set [11]: Antiaggregatory activity in human platelet-rich plasma assessed as inhibition of collagen-induced aggregation at 300 uM pretreated 10 mins before addition of stimulus measured after 10 mins. The class given is functional. The method, boiled down:
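Collagen-triggered aggregation in human platelet-rich plasma, by a method described in earlier work. Inhibition is taken relative to control samples. IC50 is obtained by nonlinear regression where it can be calculated. Otherwise percent inhibition is reported at the top concentration tried, 300 µM.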

The nature of data set [12]: as §1. The class given is functional. The method, boiled down:
as §2

Data set [13] can be described thus: Induction of glucose-stimulated insulin release from rat INS-1E cells at 200 uM after 1 hr by coated charcoal immunoassay in presence of 5.6 mM glucose. The class given is functional. The essentials: as §2
Data set [14] in a line: Induction of glucose-stimulated insulin release from rat INS-1E cells at 200 uM after 1 hr by coated charcoal immunoassay in presence of 11 mM glucose. Format: functional. The essentials:
as §2

A further data set relates to liver (rat). The experiment in a line: Induction of nitric oxide release from Wistar rat liver homogenate at 200 uM after 45 mins by Griess method.

As to `NC(=O)c1c(COc2ccccc2)no[n+]1[O-]`, in the data set on INS-1E [1], the result was inactive.
As for `CCCCNC(=O)NS(=O)(=O)c1ccc(Oc2no[n+]([O-])c2S(=O)(=O)c2ccccc2)cc1`, the Activity result with Aorta [2] was “Dose-dependent effect”; in data set [4] it was 32.1%; in [5] it was 22.68 nmol; in data set [7], 4.33%; in data set [8] it was 3.06%. Moreover, the EC50 with Aorta [2] was determined as 2.4 nM; in the data set with Aorta [3], 220 nM. The IC50 in data set [6] was determined as 34000 nM. Besides, the result in the data set with INS-1E [9] was Active.
On to `CCCCNC(=O)NS(=O)(=O)c1ccc(OCc2no[n+]([O-])c2-c2ccccc2)cc1`, for which the Activity entry is “Dose-dependent effect” in the data set with Aorta [2]; less than 1% in data set [10]; 7.03 nmol in [5]; 2.41% in data set [7]; 1.83% in [8]. In addition, the EC50 with Aorta [2] is 2400 nM; in the data set with Aorta [3] it was more than 100000 nM. Besides, in data set [11], the inhibition at 300 µM was 13%. Also, the result in the data set on INS-1E [9] was Active.
As for `CCCCNC(=O)NS(=O)(=O)c1ccc(OCc2no[n+]([O-])c2C#N)cc1`, the Activity result in the data set with Aorta [2] is “Dose-dependent effect”; in data set [4] it was 27.7%; in data set [5] it was 10.33 nmol. The EC50 with Aorta [3] turned out to be 900 nM. In addition, the IC50 in data set [6] is 209000 nM. Moreover, in the data set with INS-1E [9], the outcome was Active.
`N#Cc1c(COc2ccccc2)no[n+]1[O-]`: the result in the data set with INS-1E [1] was inactive.
Still for that read-out and setting: the entry for `O=S(=O)(c1ccccc1)c1c(Oc2ccccc2)no[n+]1[O-]` is “inactive”.
As to `CCCCNC(=O)NS(=O)(=O)c1ccc(OCc2no[n+]([O-])c2C(N)=O)cc1`, the Activity entry in the data set on Aorta [2] is “Dose-dependent effect”; in data set [10], 9.1%; in data set [5], 3.47 nmol; in data set [12], 2.12%; in data set [7] it was 1.94%; in data set [8], 1.46%. The Activity in [13] is 4.19%; in [14] it was 4.92%. For the same compound, the results for the EC50 in the data set with Aorta [2] and with Aorta [3] were 740 nM and 57000 nM, respectively. The inhibition at 300 µM in data set [11] is 5.2%.
Consider `O=[N+]([O-])OCC(COc1ccccc1)O[N+](=O)[O-]` (stereo not drawn), for which, in the data set on INS-1E [1], the result was inactive.
For the compound `CCCCNC(=O)NS(=O)(=O)c1ccc(OCC(CO[N+](=O)[O-])O[N+](=O)[O-])cc1` (stereo not drawn), the Activity entry with Aorta [2] was “Dose-dependent effect”; in data set [10] it was 4.3%; in data set [5] it was 5.65 nmol; in data set [12], 2.6%; in data set [13] it was 4.85%. Moreover, the EC50 with Aorta [2] worked out at 900 nM; in the data set on Aorta [3], 61000 nM. For the same compound, in data set [11], the inhibition at 300 µM was determined as 5.6%. Further, the outcome in the data set with INS-1E [9] and in the data set on liver (rat) was Active.
`CCCCNC(=O)NS(=O)(=O)c1ccc(OCCCO[N+](=O)[O-])cc1`: the Activity result in the data set on Aorta [2] was “Dose-dependent effect”; in data set [10], less than 1%; in data set [5], 3.88 nmol; in [12] it was 2.18%; in [7], 2.38%; in [8], 1.86%. Besides, the Activity is listed as 4.62% in data set [13] and 5.79% in data set [14]. The figures for the EC50 in the data set with Aorta [2] and in the data set with Aorta [3] were 1600 nM and more than 100000 nM, respectively. In addition, the inhibition at 300 µM in data set [11] stood at 1.1%. The outcome in the data set with liver (rat) was Active.
Regarding `[O-][n+]1onc(COc2ccccc2)c1-c1ccccc1`, in the data set on INS-1E [1], the outcome was inactive.
For the compound `CCCCNC(=O)NS(=O)(=O)c1ccc(C)cc1` [TOLBUTAMIDE], the Activity entry in the data set with Aorta [2] was “Dose-dependent effect”; in [5], 3.2 nmol; in data set [12] it was 2.76%; in [7], 2.97%; in data set [8], 2.22%; in [13], 4.98%. Also, the Activity in data set [14] is reported as 5.45%. The outcome with Aorta [3] was inactive. Also, the inhibition at 300 µM in data set [11] worked out at 6.4%. In the data set on INS-1E [9], the outcome was Active.
With `O=[N+]([O-])OCCCOc1ccccc1`, in the data set on INS-1E [1], the outcome was inactive.
